This passage reports Activity and IC50 results from ChEMBL document CHEMBL4261589, “Structure-based design of allosteric calpain-1 inhibitors populating a novel bioactivity space” (Eur J Med Chem, 2018).

Assay [1] concerns the target Calpain small subunit 1 (Homo sapiens) (UniProt P04632). The assay is described as follows: Binding affinity to human Calpain-1 PEF(S) domain at 0.5 to 500 uM expressed in Escherichia coli BL21-CodonPlus (DE3) RP cells incubated for 5 mins by TNS displacement assay.
Assay [2] addresses T1, Calpain-1 catalytic subunit (Sus scrofa, UniProt P35750).
T1 sequence (P35750 whole entry): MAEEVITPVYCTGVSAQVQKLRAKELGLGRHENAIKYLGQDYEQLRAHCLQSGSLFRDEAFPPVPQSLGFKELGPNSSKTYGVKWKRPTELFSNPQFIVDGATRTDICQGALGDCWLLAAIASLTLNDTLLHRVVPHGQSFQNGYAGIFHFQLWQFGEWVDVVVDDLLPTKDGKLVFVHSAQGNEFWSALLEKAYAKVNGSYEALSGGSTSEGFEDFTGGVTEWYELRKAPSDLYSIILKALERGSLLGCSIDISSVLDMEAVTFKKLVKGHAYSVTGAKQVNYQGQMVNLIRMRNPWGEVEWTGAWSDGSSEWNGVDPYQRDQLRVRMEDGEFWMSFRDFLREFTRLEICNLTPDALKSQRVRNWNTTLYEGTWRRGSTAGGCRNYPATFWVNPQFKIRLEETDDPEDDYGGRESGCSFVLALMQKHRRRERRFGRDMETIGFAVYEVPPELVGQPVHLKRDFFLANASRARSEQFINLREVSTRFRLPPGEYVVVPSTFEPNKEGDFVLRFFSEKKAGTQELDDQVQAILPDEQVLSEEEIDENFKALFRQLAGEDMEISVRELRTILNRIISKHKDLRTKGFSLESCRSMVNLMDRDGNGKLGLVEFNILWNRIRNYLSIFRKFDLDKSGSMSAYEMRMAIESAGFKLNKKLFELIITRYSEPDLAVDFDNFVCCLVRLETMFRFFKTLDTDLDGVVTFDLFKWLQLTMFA
The experiment in a line: Inhibition of full length porcine Calpain-1 complex using (H2NeK(-FAM)-EVYGMMK(DABCYL)eOH) substrate by FRET assay. An outline of the steps: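 Purified porcine calpain-1 (25 nM) with 1 µM FAM/DABCYL α-spectrin peptide, cleaved at Tyr-Gly, in 10 mM HEPES, 10 mM DTT, 0.5 mM EDTA, 0.1% BSA, pH 6.8, at 37 °C. Compounds (5 nM–200 µM, from DMSO stock) were added before starting with 5 mM CaCl2. Fluorescence read at ex 490/em 520 nm. DMSO-alone controls were run. IC50 given as mean ± SD of three independent experiments.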

Assay [3] addresses Calpain-1 catalytic subunit (Homo sapiens) (UniProt P07384). The experiment in a line: Inhibition of human Calpain-1 active site domain using (H2NeK(-FAM)-EVYGMMK(DABCYL)eOH) substrate by FRET assay.

Activity calls are given as the source filed them. The rule behind the calls is not given here.

Sequence of Calpain small subunit 1 (Homo sapiens) (P04632 whole entry, looked up): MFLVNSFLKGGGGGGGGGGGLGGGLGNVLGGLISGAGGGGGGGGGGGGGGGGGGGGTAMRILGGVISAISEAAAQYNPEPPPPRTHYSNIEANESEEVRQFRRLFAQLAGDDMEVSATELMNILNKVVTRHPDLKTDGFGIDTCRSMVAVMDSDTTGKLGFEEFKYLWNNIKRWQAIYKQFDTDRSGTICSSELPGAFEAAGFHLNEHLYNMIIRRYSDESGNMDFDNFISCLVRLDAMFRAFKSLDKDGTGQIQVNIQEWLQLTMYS

For `O=C1CCCN1c1cccc(NS(=O)(=O)c2cccc(C(F)(F)F)c2)c1`, the outcome in assay [1] was inactive. Also, the IC50 entry in assay [2] and in assay [3] was “Not Active” throughout.

As for `COCCOc1nc(-c2ccc(OC)cc2)n(-c2cccc(NC(=O)c3ccc(C)c(C(F)(F)F)c3)c2)n1`, the IC50 result in assay [2] and in assay [3] was “Not Active” in each case.

`NC(=O)c1cccc(NS(=O)(=O)c2cccc(C(F)(F)F)c2)c1`: in assay [1], the outcome was Active. The IC50 entry in assay [2] and in assay [3] was “Not Active” each time.

As to `O=C(NC1CCC(O)CC1)c1ccc(S(=O)(=O)Nc2cccc(C(F)(F)F)c2)cc1` (stereo not drawn), the result in assay [1] was Active. Also, the IC50 result in assay [2] and in assay [3] was “Not Active” each time.

For `COCCOc1nc(-c2cccc(C(F)(F)F)c2)n(-c2ccc(NC(=O)C(C)C)cc2)n1`, the IC50 result in assay [2] and in assay [3] was “Not Active” each time.

With `O=C(O)c1cc(NS(=O)(=O)c2ccc(F)cc2)cnc1N1CCCCCC1`, in assay [1], the result was Active. Moreover, the IC50 (as a rule, the concentration needed to halve the response being measured) in assay [2] (read-out: IC50) was above 100 µM; in assay [3] (read-out: IC50), 41.1 µM.

With `CC(C)(C)NC(=O)c1ccc(Oc2cc(F)c(CC(=O)O)cc2Cl)c(NS(=O)(=O)c2ccc(C3CC3)cc2Cl)c1` [VIDUPIPRANT], the outcome in assay [1] was Active. Moreover, the IC50 in assay [2] (read-out: IC50) is 7.5 µM; in assay [3] (read-out: IC50), above 100 µM.

Consider `FC(F)(F)c1ccc(CSc2nnc3ccc(-c4ccccn4)nn23)cc1`, for which the IC50 is 20.5 µM in assay [2] (read-out: IC50) and “Not Active” in assay [3].

Turning to `O=C(CSc1nnc2ccc(-c3ccccn3)nn12)Nc1cccc(C(F)(F)F)c1`, the figures for the IC50 in assay [2] (read-out: IC50) and in assay [3] were 29.7 µM and “Not Active”, respectively.

`O=C(O)/C(S)=C/c1ccc(I)cc1`: in assay [1], the outcome was Active. In addition, the IC50 in assay [2] (read-out: IC50) worked out at 19.3 µM; in assay [3] (read-out: IC50), 17.8 µM.

For `FC(F)(F)c1cccc(CSc2nnc3ccc(-c4ccccn4)nn23)c1`, the IC50 entry in assay [2] and in assay [3] was “Not Active” in each case.
